Reference: ChEMBL document CHEMBL3632499, “Synthesis and Antiproliferative Activity Evaluation of the Disulfide-Containing Cyclic Peptide Thiochondrilline C and Derivatives” (J Nat Prod, 2015)

Tests used:
[1] = test system: UO-31; test: Antiproliferative activity against human UO31 cells; assay type: functional
Summary of the method: (§1)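 Run in the National Cancer Institute 60 cancer cell line panel. Read-outs: GI50, the concentration causing 50% growth inhibition; TGI, the concentration causing total growth inhibition; LC50, the concentration causing 50% net cell killing. Values are averages ± SEM from two independent determinations.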

[2] = Half life in mouse liver microsomes; assay type: ADME
[3] = Antiproliferative activity against human SF295 cells; assay type: functional
Summary of the method: (§2)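 Profiled in the National Cancer Institute 60 cancer cell line screen. Reported GI50 is the concentration giving 50% growth inhibition, TGI the concentration giving total growth inhibition, and LC50 the concentration giving 50% net cell killing. Values are averages ± SEM from two independent determinations.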

[4] = test system: SK-MEL-2; test: Antiproliferative activity against human SK-MEL-2 cells; assay type: functional; summary of the method: as §2
[5] = test system: DU-145; test: Antiproliferative activity against human DU145 cells; assay type: functional; summary of the method: as §2
[6] = test system: HCT-116; test: Antiproliferative activity against human HCT116 cells; assay type: functional; summary of the method: as §2
[7] = Antiproliferative activity against human HCC2998 cells; assay type: functional; summary of the method: as §2
[8] = test system: SN12C; test: Antiproliferative activity against human SN12C cells; assay type: functional; summary of the method: as §2
[9] = test system: HT-29; test: Antiproliferative activity against human HT-29 cells; assay type: functional; summary of the method: as §2
[10] = test system: NCI-H23; test: Antiproliferative activity against human NCI-H23 cells; assay type: functional; summary of the method: as §2
[11] = test system: A549; test: Antiproliferative activity against human A549/ATCC cells; assay type: functional; summary of the method: as §2
[12] = test system: SK-MEL-28; test: Antiproliferative activity against human SK-MEL-28 cells; assay type: functional; summary of the method: as §2
[13] = Antiproliferative activity against human HOP92 cells; assay type: functional; summary of the method: as §2
[14] = test system: NCI-H226; test: Antiproliferative activity against human NCI-H226 cells; assay type: functional; summary of the method: as §2
[15] = test system: SK-OV-3; test: Antiproliferative activity against human SKOV3 cells; assay type: functional; summary of the method: as §2
[16] = test system: Malme-3M; test: Antiproliferative activity against human MALME-3M cells; assay type: functional; summary of the method: as §2
[17] = Antiproliferative activity against human RXF393 cells; assay type: functional; summary of the method: as §2
[18] = test system: NCI-H322M; test: Antiproliferative activity against human NCI-H322M cells; assay type: functional; summary of the method: as §2
[19] = test system: MDA-MB-435; test: Antiproliferative activity against human MDA-MB-435 cells; assay type: functional; summary of the method: as §2
[20] = test system: NCI-H460; test: Antiproliferative activity against human NCI-H460 cells; assay type: functional; summary of the method: as §2
[21] = Antiproliferative activity against human EKVX cells; assay type: functional; summary of the method: as §2
[22] = test system: SW-620; test: Antiproliferative activity against human SW620 cells; assay type: functional; summary of the method: as §1
[23] = test system: SNB-75; test: Antiproliferative activity against human SNB75 cells; assay type: functional; summary of the method: as §1
[24] = Antiproliferative activity against human LOXIMVI cells; assay type: functional; details: LOX IMVI; summary of the method: as §2
[25] = read-out: LC50 (the source's name)

Work on C[C@H](NC(=O)[C@@H]1CSSC[C@@H](NC(=O)c2nc3ccccc3cc2O)C(=O)NCC(=O)N1C)c1ccccc1 yielded a GI50 [1] of 5.8 µM, a TGI [1] of 13.3 µM and a CC50 [1, 25] of 30.8 µM. The half-life [2] was 27 min, the GI50 ([3]; SF-295) was 7.4 µM and the TGI ([3]; SF-295) was 16.3 µM. The CC50 ([3]; SF-295, read-out: LC50 (the source's name)) was 35.8 µM, the GI50 [4] was 2.6 µM and the TGI [4] was 10.1 µM. The CC50 [4, 25] was 27.1 µM, the GI50 [5] was 5.8 µM and the TGI [5] was 12.7 µM. The CC50 [5, 25] was 27.7 µM, the GI50 [6] was 1.8 µM and the TGI [6] was 6 µM. It also gave a CC50 [6, 25] of 18.3 µM, a GI50 ([7]; HCC 2998) of 7.9 µM and a TGI ([7]; HCC 2998) of 17.9 µM. The CC50 ([7]; HCC 2998, read-out: LC50 (the source's name)) was greater than 50 µM, the GI50 [8] was 5.6 µM and the TGI [8] was 14.1 µM. The CC50 [8, 25] was 35.4 µM, the GI50 [9] was 1.2 µM and the TGI [9] was 3.9 µM. It also gave a CC50 [9, 25] of 12.4 µM, a GI50 [10] of 5.2 µM and a TGI [10] of 12.6 µM. The CC50 [10, 25] was 29.7 µM, the GI50 [11] was 7.1 µM and the TGI [11] was 15.7 µM. It also gave a CC50 [11, 25] of 35.3 µM, a GI50 [12] of 0.9 µM and a TGI [12] of 9.9 µM. The CC50 [12, 25] was 31.8 µM, the GI50 ([13]; HOP-92) was 9.7 µM and the TGI ([13]; HOP-92) was 18.6 µM. It also gave a CC50 ([13]; HOP-92, read-out: LC50 (the source's name)) of 35.6 µM, a GI50 [14] of 8.9 µM and a TGI [14] of 17.4 µM. It also gave a CC50 [14, 25] of 34.2 µM, a GI50 [15] of 5.8 µM and a TGI [15] of 21.3 µM. The CC50 [15, 25] was greater than 50 µM, the GI50 [16] was 6.1 µM and the TGI [16] was 14 µM. It also gave a CC50 [16, 25] of 32.3 µM, a GI50 ([17]; RXF 393) of 1.3 µM and a TGI ([17]; RXF 393) of 3.1 µM. The CC50 ([17]; RXF 393, read-out: LC50 (the source's name)) was 13 µM, the GI50 [18] was 7.1 µM and the TGI [18] was 20.1 µM. The CC50 [18, 25] was greater than 50 µM, the GI50 [19] was 0.8 µM and the TGI [19] was 6.6 µM. For the same compound, the CC50 [19, 25] was 22 µM, the GI50 [20] was 1.3 µM and the TGI [20] was 8 µM. It also gave a CC50 [20, 25] of 30.5 µM, a GI50 [21] of 3.8 µM and a TGI [21] of 11.8 µM. For the same compound, the CC50 [21, 25] was 31.4 µM, the GI50 [22] was 1.9 µM and the TGI [22] was 6.3 µM. It also gave a CC50 [22, 25] of 33.2 µM, a GI50 [23] of 7.7 µM and a TGI [23] greater than 50 µM. It also gave a CC50 [23, 25] greater than 50 µM, a GI50 [24] of 0.7 µM and a TGI [24] of 1.5 µM. The CC50 [24, 25] was 3.6 µM.
